This note sets out measurements from ChEMBL document CHEMBL1156172, “Substituted hydrazinecarbothioamide as potent antitubercular agents: synthesis and quantitative structure-activity relationship (QSAR)” (2010).

SMILES strings stand for the structures. ≈ marks a conversion by molar mass, not a printed value. Where only a bound is given, the exact number is not on record here.

This assay has as its system Mycobacterium tuberculosis. Put plainly: Antituberculosis activity against Mycobacterium tuberculosis H37Rv after 4 weeks by agar slant proportion method. It counts as functional. The following applies: for MIC: Mycobacterium tuberculosis, H37Rv, 672 h. In a few lines: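 M. tuberculosis H37Rv inoculated onto drug-containing slants at 105 bacilli per tube, then incubated 4 weeks at 37 °C (proportion method). MIC taken as the lowest concentration of compound giving no visible growth of the inoculated bacilli; reported in μg/mL.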

`C/C(=N\NC(=S)Nc1ccc(I)cc1)c1ccc([N+](=O)[O-])cc1`: the MIC is above 12.5 µg/mL.
With `C/C(=N\NC(=S)Nc1ccc(Br)cc1)c1ccc(Br)cc1`, the “-logMIC” value is recorded as 0.097 and the MIC came to 0.8 µg/mL (≈ 1.87 µM).
Compound `C/C(=N\NC(=S)NNc1ccc(C)cc1)c1ccc(Br)cc1` displayed an MIC of 1.56 µg/mL (≈ 4.13 µM).
With `C/C(=N\NC(=S)NNC(=O)c1cccnc1)c1ccc(Br)cc1`, the “-logMIC” value was -0.796 and the MIC was found to be 6.25 µg/mL (≈ 15.9 µM).
`C/C(=N\NC(=S)Nc1cccc(Cl)c1Cl)c1ccc([N+](=O)[O-])cc1` returned an MIC above 12.5 µg/mL.
`C/C(=N\NC(=S)Nc1cc(C)ccn1)c1ccc(Br)cc1`: the “-logMIC” value worked out at 0.398 and the minimum inhibitory concentration (MIC) worked out at 0.4 µg/mL (≈ 1.1 µM).
`C/C(=N\NC(=S)Nc1cc(C)ccn1)c1ccc([N+](=O)[O-])cc1`: the “-logMIC” value was -0.494 and the MIC turned out to be 3.12 µg/mL (≈ 9.47 µM).
As to `CC(=O)C1(c2ccccc2)CCN(NC(=S)N/N=C(\C)c2ccc(Br)cc2)CC1`, the “-logMIC” value came out at 0.097 and 0.8 µg/mL (≈ 1.69 µM) was the least that counted as inhibitory (MIC).
For the compound `COc1ccc(NC(=S)N/N=C(\C)c2ccc(Br)cc2)cc1`, the “-logMIC” value came to 0.097 and the MIC was 0.8 µg/mL (≈ 2.11 µM).
With `C/C(=N\NC(=S)Nc1cccc(Cl)c1Cl)c1ccc(Br)cc1`, the “-logMIC” value is reported as 0.398 and the MIC was found to be 0.4 µg/mL (≈ 0.959 µM).
For `COc1ccc(NNC(=S)N/N=C(\C)c2ccc(Br)cc2)cc1` the same measures were -0.193 and 1.56 µg/mL (≈ 3.97 µM).
Compound `C/C(=N\NC(=S)Nc1ccncc1)c1ccc(Br)cc1` registered a minimum inhibitory concentration (MIC) above 12.5 µg/mL.
Same read-out and setting: the result for `C/C(=N\NC(=S)Nc1ccccc1F)c1ccc(Br)cc1` reads 3.12 µg/mL (≈ 8.52 µM); that for `C/C(=N\NC(=S)Nc1cccc(C)c1)c1ccc([N+](=O)[O-])cc1`, above 12.5 µg/mL; that for `C/C(=N\NC(=S)NN)c1ccc(Br)cc1`, above 12.5 µg/mL.
Turning to `C/C(=N\NC(=S)Nc1ccccc1[N+](=O)[O-])c1ccc(Br)cc1`, the “-logMIC” value was 0.398 and the MIC stood at 0.4 µg/mL (≈ 1.02 µM).
`C/C(=N\NC(=S)Nc1ccncc1C)c1ccc(Br)cc1`: the MIC was above 12.5 µg/mL.
On to `C/C(=N\NC(=S)Nc1ccc(I)cc1)c1ccc(Br)cc1`, for which the “-logMIC” value stood at 0.097 and the MIC turned out to be 0.8 µg/mL (≈ 1.69 µM).
Consider `C/C(=N\NC(=S)NN1CCN(c2ccccc2Cl)CC1)c1ccc(Br)cc1`, for which the MIC was found to be 3.12 µg/mL (≈ 6.68 µM).
For the compound `C/C(=N\NC(=S)Nc1ccc(Br)cc1)c1ccc([N+](=O)[O-])cc1`, the “-logMIC” value was -0.796 and 6.25 µg/mL (≈ 15.9 µM) was the least that counted as inhibitory (MIC).
`C/C(=N\NC(=S)Nc1ccccc1F)c1ccc([N+](=O)[O-])cc1` yielded an MIC above 12.5 µg/mL.
The same measure, in the same setting: the result for `COc1ccc(NC(=S)N/N=C(\C)c2ccc([N+](=O)[O-])cc2)cc1` reads above 12.5 µg/mL; that for `CC[C@@H](CO)NCCN[C@@H](CC)CO` [ETHAMBUTOL], 0.1 µg/mL (≈ 0.489 µM).
On the same count and under the same terms, the result for `NNC(=O)c1ccncc1` [ISONIAZID] reads 0.02 µg/mL (≈ 0.146 µM).
